Experimental data published in ChEMBL document CHEMBL4308887, “Synthesis and biological evaluation of clovamide analogues with catechol functionality as potent Parkinson's disease agents in vitro and in vivo” (Bioorg Med Chem Lett, 2019).
Active and inactive are the calls of the source. The calls are words filed in the database; no cut-off is given here.

Legend:
SH-SY5Y [1] = assay: Protection against H2O2-induced apoptosis in human SH-SY5Y cells assessed as decrease in ratio of Bax/Bcl2 expression preincubated for 6 hrs followed by H2O2 addition and measured after 24 hrs by Western blot analysis; assay type: functional, cell-based
Procedure, shortened: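 Western blot of Bax, Bcl-2 and cleaved caspase-3 in SH-SY5Y after pretreatment (1, 10 μM) and 600 μM H₂O₂. β-actin internal standard; Bax/Bcl-2 ratio from densitometry. Mean ± S.E.M., three independent experiments.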

[2] = Activation of PI3K/Akt/mTOR signaling in human SH-SY5Y cells assessed as up regulation of HO-1 expression at 10 uM after 24 hrs by Western blot analysis relative to control; assay type: cell-based
Procedure, shortened: (§1)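 HO-1 western blot in SH-SY5Y cells incubated 24 h with 1 at 0.1, 1 or 10 μM, without H₂O₂. Band densitometry expressed as % of control. Mean ± S.E.M. from three independent experiments.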

Mus musculus [3] = assay: (§2) Anti-parkinson's activity in MPTP-induced C57Bl/6 mouse model of Parkinson's disease assessed as increase in tyrosine hydroxylase expression in substantia nigra at 10 to 20 mg/kg, ig pretreated for 10 days followed by MPTP challenge measured 10 days post MPTP addition by Western blot analysis; assay type: functional, organism-based
Procedure, shortened: (§3)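 Tissue taken 10 days after MPTP injection from mice dosed orally with 1 (10 or 20 mg/kg). TH in SNpc and striatum by western blot, and by DAB immunostaining. Three of the mice per group analysed. Mean ± S.D., n = 6 mice/group.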

[4] = Activation of PI3K/Akt/mTOR signaling in human SH-SY5Y cells assessed as up regulation of HO-1 expression at 0.1 uM after 24 hrs by Western blot analysis relative to control; assay type: cell-based; procedure, shortened: as §1
[5] = Activation of PI3K/Akt/mTOR signaling in human SH-SY5Y cells assessed as up regulation of HO-1 expression at 1 uM after 24 hrs by Western blot analysis relative to control; assay type: cell-based; procedure, shortened: as §1
SH-SY5Y [6] = assay: Protection against H2O2-induced mitochondrial dysfunction in human SH-SY5Y cells assessed as mitochondrial membrane potential at 10 uM preincubated for 6 hrs followed by H2O2 addition and measured after 24 hrs by Rh123 staining based flow cytometry (reference value: 26.31 +/- 3.32%); assay type: functional
Procedure, shortened: (§4)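 ΔΨm examined by inverted fluorescence microscopy and flow cytometry after pretreatment (1, 10 μM) and 600 μM H₂O₂. Reported as % of control. Mean ± S.E.M., three independent experiments.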

Mus musculus [7] = assay: as §2, with “striatum” for “substantia nigra”, “DAB staining based immunohistochemistry method” for “Western blot analysis”; assay type: functional, organism-based; procedure, shortened: as §3
Mus musculus [8] = assay: Anti-parkinson's activity in MPTP-induced C57Bl/6 mouse model of Parkinson's disease assessed as decrease in ratio of Bax/Bcl2 expression in striatum at 10 to 20 mg/kg, ig pretreated for 10 days followed by MPTP challenge measured 10 days post MPTP addition by Western blot analysis; assay type: functional, organism-based
[9] = Activation of PI3K/Akt/mTOR signaling in human SH-SY5Y cells assessed as up regulation of H2O2-induced HO-1 expression at 10 uM preincubated for 6 hrs followed by H2O2 addition and after 24 hrs in presence of JNK inhibitor SP600125 by Western blot analysis; assay type: cell-based
Procedure, shortened: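 SH-SY5Y cells preincubated 1 h with one inhibitor: SB203580 10 μM, LY294002 5 μM, U0126 10 μM, SP600125 5 μM or rapamycin 100 nM. Then 1 (10 μM) for 6 h, then 600 μM H₂O₂. HO-1 measured by western blot and densitometry. Mean ± S.E.M., three independent experiments.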

SH-SY5Y [10] = assay: Neuroprotection against H2O2-induced toxicity in human SH-SY5Y cells assessed as decrease in LDH release preincubated for 6 hrs followed by H2O2 addition and measured after 24 hrs; assay type: functional, cell-based
Procedure, shortened: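 Cells pretreated with test agent (1 or 10 μM), then 600 μM H₂O₂; plasma membrane damage read as LDH leakage into medium (U/L). DMSO below 0.1% in all groups. Mean ± S.E.M. of three independent experiments.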

[11] = Induction of apoptosis in non-stimulated human SH-SY5Y cells assessed as viable cells at 10 uM measured after 6 hrs by Annexin V-FITC/propidium iodide staining based flow cytometry (reference value: 92.5%); assay type: cell-based; details: read-out: Activity
SH-SY5Y [12] = assay: Neuroprotection against H2O2-induced cell death in human SH-SY5Y cells assessed as cell viability at 10 uM preincubated for 6 hrs followed by H2O2 addition and measured after 24 hrs in presence of PI3K/Akt/mTOR inhibitor LY294002 by MTT assay relative to control; assay type: functional; details: read-out: Activity
Procedure, shortened: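 SH-SY5Y cells preincubated 1 h with LY294002 (5 μM) or rapamycin (100 nM). Then 1 (10 μM) for 6 h, then 600 μM H₂O₂. Viability by MTT. Mean ± S.E.M., three independent experiments.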

[13] = Activation of PI3K/Akt/mTOR signaling in human SH-SY5Y cells assessed as increase in mTOR phosphorylation after 5 to 360 mins by Western blot analysis; assay type: cell-based
Procedure, shortened: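 SH-SY5Y cells, unstimulated, exposed to 1 for 5, 15, 30, 60, 120, 240 or 360 min. Phospho-AKT and phospho-mTOR measured by western blot, reported as p-AKT/t-AKT and p-mTOR/t-mTOR ratios after densitometry. Mean ± S.E.M. of three independent experiments.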

SH-SY5Y [14] = assay: Induction of apoptosis in non-stimulated human SH-SY5Y cells assessed as early apoptotic cells at 10 uM measured after 6 hrs by Annexin V-FITC/propidium iodide staining based flow cytometry (reference value: 4.5%); assay type: cell-based
SH-SY5Y [15] = assay: Protection against H2O2-induced mitochondrial dysfunction in human SH-SY5Y cells assessed as increase in mitochondrial membrane potential at 1 to 10 uM preincubated for 6 hrs followed by H2O2 addition and measured after 24 hrs by Rh123 staining based inverted microscopic analysis; assay type: functional, cell-based; procedure, shortened: as §4
[16] = Half life in Sprague-Dawley rat at 25 mg/kg, po by LC-MS/MS analysis; assay type: ADME, organism-based; details: in vivo
Procedure, shortened: (§5)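 Male Sprague–Dawley rats dosed with 1 at 5 mg/kg i.v. (vehicle 5% DMSO, 2% F68, 93% saline) or 25 mg/kg p.o. (0.5% methylcellulose with 1% Tween 80). Orbital blood sampled at 0.083–24 h, 12 time points. Plasma PK parameters derived. Mean ± SD, n = 3.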

[17] = MRT in Sprague-Dawley rat at 25 mg/kg, po by LC-MS/MS analysis; assay type: ADME, organism-based; details: in vivo; procedure, shortened: as §5
[18] = Half life in Sprague-Dawley rat at 5 mg/kg, iv by LC-MS/MS analysis; assay type: ADME, organism-based; details: in vivo; procedure, shortened: as §5
[19] = AUC (0 to infinity) in Sprague-Dawley rat at 25 mg/kg, po by LC-MS/MS analysis; assay type: ADME, organism-based; design: dose 25 mg/kg, time infinity, route oral; details: in vivo
Procedure, shortened: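 Male Sprague–Dawley rats (n = 3) got a single oral dose of 25 mg/kg in 0.5% methylcellulose with 1% Tween 80. AUC0-∞ came from the plasma concentration–time profile, reported as mean ± SD.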

For COC(=O)[C@H](Cc1ccccc1)NC(=O)/C=C/c1ccc(O)c(O)c1 [N-CAFFEOYL-PHENYLALANINE METHYL ESTER], which Activity (SH-SY5Y [1]) is on record?
The Activity was “Dose-dependent effect”.

What about the Activity [2] of the same compound?
Its Activity is 206%.

And the Activity (Mus musculus [3])?
The Activity was “Active”.

What about the Activity [4] of the same compound?
The Activity was 111%.

And the Activity [5]?
The Activity was 155%.

What about the Activity (SH-SY5Y [6]) of the same compound?
Its Activity is 98.3%.

What about the Activity (Mus musculus [7]) of the same compound?
The Activity was “Active”.

And the Activity (Mus musculus [8])?
The Activity was “Active”.

What about the Activity [9] of the same compound?
The Activity was “Active”.

And the Activity (SH-SY5Y [10])?
Its Activity is “Dose-dependent effect”.

What about the viability at 6 h, 10 µM [11] of the same compound?
The viability at 6 h, 10 µM was 94.8%.

What about the viability at 10 µM (SH-SY5Y [12]) of the same compound?
The viability at 10 µM was 60.5%.

And the Activity [13]?
The Activity was “Active”.

What about the Activity (SH-SY5Y [14]) of the same compound?
Its Activity is 1.4%.

What about the Activity (SH-SY5Y [15]) of the same compound?
The Activity was “Active”.

And the half-life [16]?
Its half-life is 2.7 h.

What about the MRT [17] of the same compound?
The MRT was 3.06 h.

And the half-life [18]?
Its half-life is 0.85 h.

And the AUC [19]?
Its AUC is 2.49556 µg·h/mL.
